Columns and labels:
U87 glioblastoma cells = assay: MTT toxicity assay, U87; format: cell-based; settings: Homo sapiens, 168 h, read-out: IC50 (MTT assay), U87, 7 days incubation
Procedure, shortened: (§1)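 U87 (2.5 × 10^3) or U251 (5 × 10^3) cells per well were incubated 24 h at 37 °C. Medium was then replaced with test compound at 100, 33, 10, 3.3, 1, 0.3, 0.1 and 0.03 μM, in triplicate, for 7 days at 37 °C. Cells received 10% MTT in medium for 4 h, then solubilization solution. Absorbance was read at 570 nm with 690 nm background, and percent survival calculated versus control wells.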

U87 cells = assay: Clonogenic proliferation assay, U87; format: cell-based, human; settings: U87, 10 μM for 24 h, then 14 days drug-free
Procedure, shortened: (§2)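 Cells were seeded in 6-well plates in 6 replicates: U87 at 5 × 10^2 cells/well, U251 at 1 × 10^3 cells/well. After 24 h at 37 °C they were exposed to 10 μM test compound or drug-free medium for 24 h. Cells were then PBS-washed and grown 14 days drug-free, stained with 0.5% crystal violet for 30 min, and colonies counted. Survival was normalized to drug-free control.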

[1] = humans, twice daily; cited from earlier work
U251 glioblastoma cells = assay: MTT toxicity assay, U251; format: cell-based; settings: Homo sapiens, U-251, 168 h, read-out: IC50 (MTT assay), U251, 7 days incubation
Procedure, shortened: as §1

U251 cells = assay: Clonogenic proliferation assay, U251; format: cell-based, human; settings: U251, 10 μM for 24 h, then 14 days drug-free
Procedure, shortened: as §2

In the case of `O=C(c1cc(Cc2n[nH]c(=O)c3ccccc23)ccc1F)N1CCN(C(=O)C2CC2)CC1` [Olaparib, 4-[3-(4-cyclopropanecarbonylpiperazine-1-carbonyl)-4-fluorobenzyl]-2H-phthalazin-1-one], the IC50 (U87 glioblastoma cells) is listed as 23.8 ± 1.3 µM, the “decrease in number of surviving colonies” value (U87 cells) is listed as 20-30% and the maximum tolerated dose [1] is listed as 400 mg. For the same compound, the IC50 (U251 glioblastoma cells) was 5.5 ± 1.2 µM and the “cell survival rate normalized to control” value (U251 cells) was 46.9%.
